Results taken from ChEMBL document CHEMBL4184218, “Design, synthesis and biological evaluation of new carbazole derivatives as anti-cancer and anti-migratory agents” (Bioorg Med Chem, 2018).
Active and inactive are the calls of the source. The calls are words filed in the database; no cut-off is given here.

Assays:
[1] = test system: MCF7; assay: Growth inhibition of human MCF7 cells after 24 hrs by SRB assay; assay type: functional; conditions: MCF7, 24 h
Outline: (§1)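 Sulforhodamine B growth assay in MCF-7 or MDA-MB-231 breast cancer cells after 24 h of compound treatment. GI50 is the concentration giving 50% inhibition of proliferation, with an upper test limit of 50 µM. Values are the mean of triplicate experiments.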

[2] = test system: MDA-MB-231; assay: Growth inhibition of human MDA-MB-231 cells after 24 hrs by SRB assay; assay type: functional; conditions: MDA-MB-231, 24 h; outline: as §1
[3] = biological target: Ras-related C3 botulinum toxin substrate 1 (Homo sapiens) (UniProt P63000); assay: Inhibition of Rac1 in human MDA-MB-435 cells assessed as reduction in phosphorylation at Thr423 residue at 2 uM after 24 hrs by Western blot analysis; assay type: cell-based
[4] = biological target: Ras-related C3 botulinum toxin substrate 1 (Homo sapiens, UniProt P63000, G15A); assay: Inhibition of Vav2 binding to Rac1 G15A mutant in human MDA-MB-231 cells after 1 hr by pull down assay; assay type: cell-based
[5] = Growth inhibition of human MCF10A cells at 10 uM after 24 hrs by MTT assay relative to control; assay type: cell-based, MCF-10A; conditions: read-out: GI
[6] = test system: MDA-MB-231; assay: Anti-migratory activity against human MDA-MB-231 cells assessed as reduction in cell migration at 5 uM after 24 hrs by scratch wound-healing assay relative to control; assay type: functional; design: scale not given: the % may be the effect or the level left
[7] = test system: MDA-MB-231; assay: Anti-migratory activity against human MDA-MB-231 cells assessed as cell migration at 10 uM after 12 hrs by scratch wound-healing assay; assay type: functional, cell-based
Outline: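 Scratch wound-healing assay in MDA-MB-231 cells with test compounds at 10 µM against vehicle (0.02% DMSO). Wounds were photographed at 0, 12 and 24 h. Migration was taken as the distance travelled from the scratch edge toward its centre, relative to control. Values are the average of three independent experiments.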

[8] = test system: MCF-10A; assay: Cytotoxicity against human MCF10A cells assessed as reduction in cell viability at 30 to 50 uM after 24 hrs by CellTiter 96 aqueous one solution cell proliferation assay; assay type: cell-based
[9] = test system: MCF-10A; assay: Growth inhibition of human MCF10A cells up to 36 uM after 24 hrs by CellTiter 96 aqueous one solution cell proliferation assay; assay type: cell-based
[10] = biological target: Ras-related C3 botulinum toxin substrate 1 (Homo sapiens) (UniProt P63000); assay: Inhibition of Rac1 in human MDA-MB-435 cells assessed as reduction in Rac-GTP level atv 250 nM after 24 hrs by ELISA-based pull down assay; assay type: cell-based
[11] = biological target: Ras-related C3 botulinum toxin substrate 1 (Homo sapiens) (UniProt P63000); assay: Inhibition of Rac1 in human MDA-MB-231 cells assessed as reduction in Rac-GTP level at 250 nM after 24 hrs by ELISA-based pull down assay; assay type: cell-based

| SMILES | GI50 [1] [µM] | GI50 [2] [µM] | also measured |
| --- | --- | --- | --- |
| CCn1c2ccccc2c2cc(NC(=O)c3cccnc3N3CCN(C(C)=O)CC3)ccc21 | > 50 | > 50 | – |
| CCn1c2ccccc2c2cc(NC(=O)c3nccnc3C(=O)NCCCN3CCOCC3)ccc21 | > 50 | > 50 | – |
| CCn1c2ccccc2c2cc(NC(=O)c3ccccc3C(=O)NCCO)ccc21 | > 50 | > 50 | – |
| CCn1c2ccccc2c2cc(NC(=O)c3nccnc3C(=O)NCCOC)ccc21 | > 50 | > 50 | – |
| CCn1c2ccccc2c2cc(NC(=O)c3cccnc3N3CCN(c4ccccc4)CC3)ccc21 | > 50 | > 50 | – |
| CCn1c2ccccc2c2cc(NC(=O)c3nccnc3C(=O)NCCN3CCOCC3)ccc21 | > 50 | > 50 | – |
| CCn1c2ccccc2c2cc(NC(=O)c3ccccc3C(=O)NCCOC)ccc21 | > 50 | > 50 | – |
| CCn1c2ccccc2c2cc(C(=O)Nc3cccnc3NCCCN3CCOCC3)ccc21 | 32 | 39 | – |
| CCn1c2ccccc2c2cc(NC(=O)c3nccnc3C(=O)NCCCn3ccnc3)ccc21 | > 50 | > 50 | – |
| CCn1c2ccccc2c2cc(Nc3ccnc(NCCCN4CCOCC4)n3)ccc21 | 14 | 15 | inhibition [3]: 60%; IC50 [4]: 1.1 µM; inhibition at 24 h, 10 µM [5]: 50%; Activity [6]: 17% |
| CCn1c2ccccc2c2cc(C(=O)Nc3cccnc3N3CCOCC3)ccc21 | > 50 | > 50 | Activity [8]: Non-Toxic; growth inhibition (GI) [9]: Non-Toxic; inhibition [10]: 55%; inhibition [11]: 55%; Activity [7]: Active |

Second part, led by results:

| GI50 [1] [µM] | GI50 [2] [µM] | SMILES | also measured |
| --- | --- | --- | --- |
| 14 | 18 | CCN(CC)CCNC(=O)c1cccnc1Nc1ccc2c(c1)c1ccccc1n2CC | – |
| > 50 | 19 | CCn1c2ccccc2c2cc(NC(=O)c3cccnc3NCCCN3CCOCC3)ccc21 | – |
| 41 | 31 | CCn1c2ccccc2c2cc(Nc3ncccc3NC(=O)c3cccnc3)ccc21 | – |
| 27 | > 50 | CCn1c2ccccc2c2cc(Nc3ncccc3C(=O)NCCCn3ccnc3)ccc21 | – |
| > 50 | > 50 | CCn1c2ccccc2c2cc(NC(=O)c3cccnc3N3CCOCC3)ccc21 | Activity [7]: Active |
| 13 | 18 | CCN(CC)CCCC(C)NC(=O)c1cccnc1Nc1ccc2c(c1)c1ccccc1n2CC (configuration not stated) | – |
| 28 | > 50 | CCn1c2ccccc2c2cc(Nc3ncccc3C(=O)NCCCN3CCOCC3)ccc21 | – |
| > 50 | > 50 | CCn1c2ccccc2c2cc(Nc3ncccc3C(=O)NCCN3CCN(C(=O)OC(C)(C)C)CC3)ccc21 | – |
| > 50 | > 50 | CCn1c2ccccc2c2cc(Nc3ncccc3C(=O)Nc3cc(OC)c(OC)c(OC)c3)ccc21 | – |
| 15 | 23 | CCn1c2ccccc2c2cc(Nc3ncccc3NC(=O)CCN3CCCCC3)ccc21 | – |
